Tests used:
[1] = molecular target: T1, full length TbrPDEB1 (Trypanosoma brucei, UniProt Q8WQX9); experiment: Phosphodiesterase activity assay; assay type: biochemical; conditions: for Selectivity, hPDE4B1 (Ki)/TbrPDEB1 (Ki): ratio of Ki values
T1 sequence (Q8WQX9 1-930): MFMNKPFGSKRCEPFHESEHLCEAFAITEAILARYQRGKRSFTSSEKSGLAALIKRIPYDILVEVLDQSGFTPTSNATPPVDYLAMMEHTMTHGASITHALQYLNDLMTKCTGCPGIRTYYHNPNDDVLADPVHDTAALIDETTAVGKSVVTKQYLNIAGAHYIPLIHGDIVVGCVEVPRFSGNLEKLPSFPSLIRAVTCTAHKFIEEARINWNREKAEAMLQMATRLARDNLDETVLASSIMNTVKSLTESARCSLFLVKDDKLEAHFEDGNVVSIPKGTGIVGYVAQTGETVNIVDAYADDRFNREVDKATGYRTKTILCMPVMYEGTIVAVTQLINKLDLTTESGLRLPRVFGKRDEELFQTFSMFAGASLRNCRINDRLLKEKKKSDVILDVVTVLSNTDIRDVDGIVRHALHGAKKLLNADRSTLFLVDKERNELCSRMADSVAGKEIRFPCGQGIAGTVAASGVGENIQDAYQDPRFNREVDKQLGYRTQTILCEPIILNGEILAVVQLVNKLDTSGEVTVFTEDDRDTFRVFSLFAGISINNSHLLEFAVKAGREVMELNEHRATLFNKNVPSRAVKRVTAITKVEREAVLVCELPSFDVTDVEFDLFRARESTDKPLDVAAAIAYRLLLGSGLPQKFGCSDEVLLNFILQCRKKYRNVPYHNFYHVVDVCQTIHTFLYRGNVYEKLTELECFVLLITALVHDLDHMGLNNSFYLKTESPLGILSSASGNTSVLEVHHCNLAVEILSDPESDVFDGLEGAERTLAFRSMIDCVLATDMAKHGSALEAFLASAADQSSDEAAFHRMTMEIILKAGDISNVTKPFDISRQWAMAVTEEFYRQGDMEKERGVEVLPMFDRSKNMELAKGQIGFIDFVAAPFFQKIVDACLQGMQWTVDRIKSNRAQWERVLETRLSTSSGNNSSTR

[2] = molecular target: T2, full length recombinant hPDE4B1 (Homo sapiens, UniProt Q07343); experiment: Phosphodiesterase activity assay; assay type: biochemical
T2 sequence (Q07343 whole entry): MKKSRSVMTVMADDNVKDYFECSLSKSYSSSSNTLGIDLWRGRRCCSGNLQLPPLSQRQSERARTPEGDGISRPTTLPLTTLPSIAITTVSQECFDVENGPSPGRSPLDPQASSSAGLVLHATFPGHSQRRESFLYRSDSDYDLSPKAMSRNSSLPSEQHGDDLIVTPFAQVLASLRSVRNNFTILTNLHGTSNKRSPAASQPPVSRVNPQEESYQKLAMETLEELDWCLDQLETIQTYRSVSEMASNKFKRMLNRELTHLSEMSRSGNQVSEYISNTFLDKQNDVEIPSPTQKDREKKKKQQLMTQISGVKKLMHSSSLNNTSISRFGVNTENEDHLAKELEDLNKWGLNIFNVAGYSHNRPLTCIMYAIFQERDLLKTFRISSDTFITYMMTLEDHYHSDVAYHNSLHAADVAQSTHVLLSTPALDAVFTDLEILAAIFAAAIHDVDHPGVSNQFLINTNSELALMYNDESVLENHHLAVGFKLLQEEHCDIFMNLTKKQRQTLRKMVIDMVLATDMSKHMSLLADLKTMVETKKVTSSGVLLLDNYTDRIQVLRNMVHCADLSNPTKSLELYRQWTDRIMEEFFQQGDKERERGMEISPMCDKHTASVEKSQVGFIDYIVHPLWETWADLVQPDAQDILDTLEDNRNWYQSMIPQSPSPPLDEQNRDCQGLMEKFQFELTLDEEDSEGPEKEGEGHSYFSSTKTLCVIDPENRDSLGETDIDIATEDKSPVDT

[3] = test system: intracellular cAMP levels in T. brucei; experiment: Intracellular cAMP measurements in bloodstream form trypanosomes; assay type: cell-based, T. brucei Lister 427; conditions: 5 h
Outline: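 Log-phase bloodstream forms, HMI-9 with 10% heat-inactivated FBS, 37 °C, 5% CO2, set at 2 × 10^6 cells/mL. Dosed 5 h with test compound at 0.1, 0.33, 1, 3.3 or 10 μM (final), 0.3 μM PDE inhibitor positive control, 0.025 μM pentamidine, or no drug. 5 × 10^6 cells pelleted and lysed in 0.1 M HCl on ice 20 min; cAMP assayed in extracts in duplicate. Mean of four determinations ± SEM, Student's t-test, P < 0.05.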

[4] = test system: T. brucei bloodstream forms; experiment: Microscopy and DAPI staining; assay type: cell-based; conditions: 10 μM
Outline: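 Lister 427 bloodstream forms in HMI-9 with 10% heat-inactivated FBS, 37 °C, 5% CO2, seeded at 2 × 10^5 cells/mL with 10 μM test compound. Sampled at 0, 6, 12 and 24 h, pelleted at 4 °C, washed in PBS pH 7.4 and spread on slides. DAPI-stained; brightfield and fluorescence imaging scored nuclear and kinetoplast division, cytokinesis and morphology.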

[5] = test system: hPDE4 subtypes; conditions: read-out: hPDE4 subtypes IC50; cited from earlier work
[6] = molecular target: T2, full length recombinant hPDE4B1; conditions: read-out: hPDE4B1 IC50; cited from earlier work
[7] = test system: T. brucei cellular PDE activity; conditions: cited from earlier work
[8] = molecular target: T1, full length TbrPDEB1; conditions: established hPDE4 inhibitors; cited from earlier work
[9] = test system: T. brucei; conditions: cited from earlier work

For COc1ccc(C2=NN(C3CCCCCC3)C(=O)C3CC=CCC23)cc1-c1ccc(C(=O)N2CC[C@@H](O)C2)cc1 (mixture of isomers) [compound 21, cis-2-Cycloheptyl-4-(4′-((R)-3-hydroxy-pyrrolidine-1-carbonyl)-6-methoxy-[1,1′-biphenyl]-3-yl)-4a,5,8,8a-tetrahydrophthalazin-1(2H)-one], the “Selectivity, hPDE4B1 (Ki)/TbrPDEB1 (Ki)” value [1] was 9.

In the case of COc1ccc(C2=NN(C(C)C)C(=O)C3CC=CCC23)cc1-c1ccc(C(=O)N2CC[C@@H](O)C2)cc1 (mixture of isomers) [compound 22, cis-4-(4′-((R)-3-Hydroxypyrrolidine-1-carbonyl)-6-methoxy-[1,1′-biphenyl]-3-yl)-2-isopropyl-4a,5,8,8a-tetrahydrophthalazin-1(2H)-one], the Ki [1] is reported as 200 nM, the “Selectivity, hPDE4B1 (Ki)/TbrPDEB1 (Ki)” value [1] is reported as 15 and the Ki [2] is reported as 3160 nM.

In the case of COc1ccc(C2=NN(C3CCCCCC3)C(=O)C3CC=CCC23)cc1-c1ccc(C(=O)N2CCC[C@@H]2C(N)=O)cc1 (mixture of isomers) [compound 23, (R)-1-(5′-(cis-3-Cycloheptyl-4-oxo-3,4,4a,5,8,8a-hexahydrophthalazin-1-yl)-2′-methoxy-[1,1′-biphenyl]-4-carbonyl)pyrrolidine-2-carboxamide], the “selectivity for TbrPDEB1 over hPDE4B1” value [1] is reported as “more than 10 fold”.

For COc1ccc(C2=NN(C(C)C)C(=O)C3CC=CCC23)cc1-c1ccc(C(=O)N2CCC[C@@H]2C(N)=O)cc1 (mixture of isomers) [compound 24, (R)-1-(5′-(cis-3-Isopropyl-4-oxo-3,4,4a,5,8,8a-hexahydrophthalazin-1-yl)-2′-methoxy-[1,1′-biphenyl]-4-carbonyl)pyrrolidine-2-carboxamide], the “selectivity for TbrPDEB1 over hPDE4B1” value [1] was “more than 10 fold”, the “Selectivity, hPDE4B1 (Ki)/TbrPDEB1 (Ki)” value [1] was 18 and the Ki [2] was 10000 nM.

With COc1ccc(C2=NN(C3CCCCCC3)C(=O)[C@@H]3CC=CC[C@H]23)cc1-c1ccc(C(=O)NCC(N)=O)cc1 (relative stereo) [compound 8, N-(2-Amino-2-oxoethyl)-5′-(cis-3-cycloheptyl-4-oxo-3,4,4a,5,8,8a-hexahydrophthalazin-1-yl)-2′-methoxy-[1,1′-biphenyl]-4-carboxamide] the “effect on intracellular cAMP level” value ([3]; 100 nM, P < 0.05) was “small but significant effect”, the “effect on intracellular cAMP level” value ([3]; 10 μM, P < 0.001) was “strong increase of cAMP level” and the “cellular phenotype by fluorescence microscopy” value (from here on “cellular phenotype”) ([4]; 6 h) was “defect in cytokinesis”. The “cellular phenotype” value ([4]; 12 h) was “rounded cells with multiple flagella, some of them detached, and at least 4 nuclei”, the “cellular phenotype” value ([4]; 24 h) was “only a few live cells could be detected, all of which were severely misshapen” and the Ki [1] was 100 nM. The Ki [2] was 1000 nM.

In the case of COc1ccc(C2=NN(C3CCCCCC3)C(=O)[C@@H]3CC=CC[C@H]23)cc1-c1ccc(C(=O)NCC(=O)NCCO)cc1 (relative stereo) [compound 16, 5′-(cis-3-Cycloheptyl-4-oxo-3,4,4a,5,8,8a-hexahydrophthalazin-1-yl)-N-(2-((2-hydroxyethyl)amino)-2-oxoethyl)-2′-methoxy-[1,1′-biphenyl]-4-carboxamide], the “selectivity for TbrPDEB1 over hPDE4B1” value [1] is reported as about 8 fold.

For COc1ccc(C2=NN(C3CCCCCC3)C(=O)[C@H]3CC=CC[C@@H]23)cc1-c1ccc(C(=O)NCC(N)=O)cc1 [8a, N-(2-Amino-2-oxoethyl)-5′-((4aS,8aR)-3-cycloheptyl-4-oxo-3,4,4a,5,8,8a-hexahydrophthalazin-1-yl)-2′-methoxy-[1,1′-biphenyl]-4-carboxamide], the “fold less potent against TbrPDEB1 than optical isomer 8b” value ([1]; 8a versus 8b) was 100 fold.

In the case of COc1ccc(C2=NN(C3CCCCCC3)C(=O)[C@@H]3CC=CC[C@H]23)cc1OCCCCOc1ccc(-c2nnn[nH]2)cc1 [compound 1], the IC50 [5] is listed as under 1 nM, the “effect on intracellular cAMP level” value ([3]; positive control 0.3 μM, compared with 10 μM of 8) is listed as “equally effective” and the IC50 [6] is listed as 0.6 nM.

For CCOC(=O)c1cnc2c(cnn2CC)c1NN=C(C)C [etazolate], the “inhibition of T. brucei cellular PDE activity” value [7] is given as “do not inhibit”, the “inhibition of the enzyme TbrPDEB1” value [8] is given as “do not inhibit” and the “killing of the parasite” value [9] is given as “do not kill the parasite”.

For N=C(N)c1ccc(OCCCCCOc2ccc(C(=N)N)cc2)cc1 [pentamidine, reference compound], the “effect on intracellular cAMP level” value ([3]; negative control, 0.025 μM, versus untreated parasites) was “not statistically different from untreated parasites”.

In the case of COc1ccc(C2CNC(=O)C2)cc1OC1CCCC1 (stereo not drawn) [rolipram], the “inhibition of T. brucei cellular PDE activity” value [7] is listed as “do not inhibit”, the “inhibition of the enzyme TbrPDEB1” value [8] is listed as “do not inhibit” and the “killing of the parasite” value [9] is listed as “do not kill the parasite”.
